Laboratory results as given in ChEMBL document CHEMBL1125331, “6-Hydroxy-3-n-propyl-2,3,4,5-tetrahydro-1H-3-benzazepine and analogs: new centrally acting 5-HT1A receptor agonists” (J Med Chem, 1992).

What was measured:
[1] = target: T1, 5-hydroxytryptamine receptor 1A (Rattus norvegicus, UniProt P19327); test: Inhibitory activity against 5-hydroxytryptamine 1A receptor in rats, using [3H]8-OH-DPAT as radioligand
T1 sequence (P19327 whole entry): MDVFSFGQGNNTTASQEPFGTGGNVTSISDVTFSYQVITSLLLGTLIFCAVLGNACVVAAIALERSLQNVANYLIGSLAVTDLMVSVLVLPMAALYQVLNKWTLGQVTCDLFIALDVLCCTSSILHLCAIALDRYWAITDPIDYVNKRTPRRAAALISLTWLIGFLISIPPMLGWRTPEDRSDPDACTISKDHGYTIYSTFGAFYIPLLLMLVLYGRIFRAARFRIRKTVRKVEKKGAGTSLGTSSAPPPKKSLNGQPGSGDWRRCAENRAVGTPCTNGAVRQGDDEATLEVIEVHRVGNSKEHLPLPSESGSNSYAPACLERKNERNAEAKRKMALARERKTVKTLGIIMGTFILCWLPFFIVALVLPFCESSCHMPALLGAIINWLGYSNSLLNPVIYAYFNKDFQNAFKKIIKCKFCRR
In short: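 Rat whole-brain membranes (minus brainstem and cerebellum) in 50 mM Tris pH 8.0 with 120 mM NaCl, 4 mM CaCl2, 4 mM MgCl2 and 10 μM pargyline. Rapid filtration, then scintillation counting. Nonspecific binding defined with 10 μM 5-HT. IC50 by semi-log plot and linear regression.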

D(2) dopamine receptor = D(2) dopamine receptor (Rattus norvegicus, UniProt P61169); test: Inhibitory activity against Dopamine receptor D2 in rats using [3H]spiperone as radioligand
D(2) dopamine receptor, sequence (P61169 whole entry): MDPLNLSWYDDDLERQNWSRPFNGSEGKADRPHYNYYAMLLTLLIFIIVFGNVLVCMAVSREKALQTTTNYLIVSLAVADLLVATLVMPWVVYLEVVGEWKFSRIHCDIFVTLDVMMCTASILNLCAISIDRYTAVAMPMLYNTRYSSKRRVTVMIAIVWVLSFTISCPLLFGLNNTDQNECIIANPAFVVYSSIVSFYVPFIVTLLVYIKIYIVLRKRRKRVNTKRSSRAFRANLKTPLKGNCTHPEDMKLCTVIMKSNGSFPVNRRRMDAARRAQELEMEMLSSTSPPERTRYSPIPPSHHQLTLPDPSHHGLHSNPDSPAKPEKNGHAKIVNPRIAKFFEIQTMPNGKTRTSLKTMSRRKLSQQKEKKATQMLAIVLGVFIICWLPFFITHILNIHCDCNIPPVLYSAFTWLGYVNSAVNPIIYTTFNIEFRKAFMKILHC
In short: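 Rat striatal membranes in 50 mM potassium phosphate buffer pH 7.4 were incubated with 0.5 nM [3H]spiperone for 10 min at 37 °C. Specific binding was defined with 10 μM 6,7-ADTN.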

Rattus norvegicus [2] = test: Effect evaluated in vivo on 5-HTP accumulation in limbic system at a dose 3.1 umol/kg (s.c.); type: functional
In short: (§1)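 Male Sprague-Dawley rats (200–300 g) were pretreated with reserpine 5 mg/kg sc 18 h before. Test compound was given sc at 5 mL/kg in neutral solution. 5-HT synthesis rate was indexed by […] 5-HTP accumulation after decarboxylase inhibition with NSD 1015, measured by HPLC-electrochemical detection. Dose-response used 4–6 dose levels, n = 4.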

Rattus norvegicus [3] = test: Effect evaluated in vivo on 5-HTP accumulation in limbic system at a dose 50 umol/kg (s.c.); type: functional; in short: as §1
Rattus norvegicus [4] = test: Effect evaluated in vivo on 5-HTP accumulation in limbic system at a dose 6.25 umol/kg (p.o.); type: functional
In short: (§2)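 Oral dosing in male Sprague-Dawley rats (200–300 g) pretreated with reserpine 5 mg/kg sc 18 h before. After decarboxylase inhibition with NSD 1015, brain 5-HTP or dopa accumulation (HPLC-electrochemical detection) indexed 5-HT synthesis, DA synthesis (limbic) or NE synthesis (hemispheres, mainly cortex).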

Rattus norvegicus [5] = test: Effect evaluated in vivo on NE synthesis in NE-rich hemispheres at a 0.78 dose uM/kg(sc); type: functional
In short: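 Rats pretreated with reserpine 5 mg/kg sc 18 h before received test compound sc at 5 mL/kg in neutral solution. After decarboxylase inhibition with NSD 1015, dopa accumulation in hemispheres (mainly cortex) was measured by HPLC-electrochemical detection as an index of NE synthesis. Dose-response used 4–6 dose levels, n = 4.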

Rattus norvegicus [6] = test: Effect evaluated in vivo on 5-HTP accumulation in corpus striatum at a dose 100 umol/kg (p.o.); type: functional
In short: (§3)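 Male Sprague-Dawley rats (200–300 g) were pretreated with reserpine 5 mg/kg sc 18 h beforehand. Test drug was given at neutral pH, 5 mL/kg. Aromatic amino acid decarboxylase was blocked with NSD 1015. 5-HTP in the dissected brain region was assayed by HPLC with electrochemical detection.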

Rattus norvegicus [7] = test: Effect evaluated in vivo on 5-HTP accumulation in corpus striatum at a dose 12.5 umol/kg (s.c.); type: functional; in short: as §3
Rattus norvegicus [8] = test: Effect evaluated in vivo on 5-HTP accumulation in corpus striatum at a dose 25 umol/kg (p.o.); type: functional; in short: as §3
Rattus norvegicus [9] = test: Effect evaluated in vivo on 5-HTP accumulation in corpus striatum at a dose 3.1 umol/kg (s.c.); type: functional; in short: as §3
Rattus norvegicus [10] = test: Effect evaluated in vivo on 5-HTP accumulation in corpus striatum after perioral administration; type: functional; in short: as §3
Rattus norvegicus [11] = test: Effect evaluated in vivo on 5-HTP accumulation in limbic system after perioral administration; type: functional; in short: as §3
Rattus norvegicus [12] = test: Effect evaluated in vivo on 5-HTP accumulation in limbic system after subcutaneous administration; type: functional; details: sc; in short: as §3
Rattus norvegicus [13] = test: Effect evaluated in vivo on NE synthesis in NE-rich hemispheres after perioral administration; type: functional; in short: as §2
Rattus norvegicus [14] = test: Effect evaluated in vivo on 5-HTP accumulation in corpus striatum at a dose 50 umol/kg (s.c.); type: functional; in short: as §3
Rattus norvegicus [15] = test: Effect evaluated in vivo on 5-HTP accumulation in corpus striatum at a dose 6.25 umol/kg (p.o.); type: functional; in short: as §3
Rattus norvegicus [16] = test: Effect evaluated in vivo on 5-HTP accumulation in limbic system at a dose 0.78 umol/kg (s.c.); type: functional; in short: as §3
Rattus norvegicus [17] = test: Effect evaluated in vivo on 5-HTP accumulation in limbic system at a dose 1.56 umol/kg (p.o.); type: functional; in short: as §2
Rattus norvegicus [18] = test: Effect evaluated in vivo on 5-HTP accumulation in limbic system at a dose 100 umol/kg (p.o.); type: functional; in short: as §2
Rattus norvegicus [19] = test: Effect evaluated in vivo on 5-HTP accumulation in limbic system at a dose 12.5 umol/kg (s.c.); type: functional; in short: as §1
Rattus norvegicus [20] = test: Effect evaluated in vivo on 5-HTP accumulation in limbic system at a dose 25 umol/kg (p.o.); type: functional; in short: as §2
Rattus norvegicus [21] = test: Effect evaluated in vivo on 5-HTP accumulation in NE-rich hemispheres after subcutaneous administration; type: functional; details: sc; in short: as §3
Rattus norvegicus [22] = test: Effect evaluated in vivo on 5-HTP accumulation in NE-rich hemispheres at a 1.56 dose uM/kg(po); type: functional; in short: as §3
Rattus norvegicus [23] = test: Effect evaluated in vivo on 5-HTP accumulation in NE-rich hemispheres at a 100 dose uM/kg(po); type: functional; in short: as §3
Rattus norvegicus [24] = test: Effect evaluated in vivo on 5-HTP accumulation in NE-rich hemispheres at a 12.5 dose uM/kg(sc); type: functional; in short: as §3
Rattus norvegicus [25] = test: Effect evaluated in vivo on 5-HTP accumulation in NE-rich hemispheres at a 25 dose uM/kg(po); type: functional; in short: as §3
Rattus norvegicus [26] = test: Effect evaluated in vivo on 5-HTP accumulation in NE-rich hemispheres at a 3.1 dose uM/kg(sc); type: functional; in short: as §3
Rattus norvegicus [27] = test: Effect evaluated in vivo on 5-HTP accumulation in NE-rich hemispheres at a 50 dose uM/kg(sc); type: functional; in short: as §3
Rattus norvegicus [28] = test: Effect evaluated in vivo on 5-HTP accumulation in NE-rich hemispheres at a 6.25d ose uM/kg(po); type: functional; in short: as §3
Rattus norvegicus [29] = test: Effect evaluated in vivo on 5-HTP accumulation in corpus striatum after subcutaneous administration; type: functional; details: sc; in short: as §3
Rattus norvegicus [30] = test: Effect evaluated in vivo on 5-HTP accumulation in corpus striatum at a dose 0.78 umol/kg (s.c.); type: functional; in short: as §3
Rattus norvegicus [31] = test: Effect evaluated in vivo on 5-HTP accumulation in corpus striatum at a dose 1.56 umol/kg (p.o.); type: functional; in short: as §3
Rattus norvegicus [32] = test: The compound was tested in vivo for locomotor activity in rats at 50 umol/kg after subcutaneous administration; type: functional
In short: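 Male Sprague-Dawley rats received reserpine 5 mg/kg sc in the neck 18 h before testing. Test compound was given sc in the neck (n = 4). Rats were placed singly in photocell motility meters immediately after dosing, and counts were accumulated over 30 min (tests 9 a.m.–1 p.m.). Gross behaviour, including 5-HT syndrome, was observed throughout.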

Rattus norvegicus [33] = test: Effect evaluated in vivo on 5-HTP accumulation in limbic system at a dose 3.1 umol/kg (p.o.); type: functional; in short: as §2
Rattus norvegicus [34] = test: Effect evaluated in vivo on 5-HTP accumulation in limbic system at a dose 50 umol/kg (p.o.); type: functional; in short: as §2
Rattus norvegicus [35] = test: Effect evaluated in vivo on 5-HTP accumulation in NE-rich hemispheres at a 0.20 dose uM/kg(sc); type: functional; in short: as §3
Rattus norvegicus [36] = test: Effect evaluated in vivo on 5-HTP accumulation in NE-rich hemispheres at a 0.80 dose uM/kg(sc); type: functional; in short: as §3
Rattus norvegicus [37] = test: Effect evaluated in vivo on 5-HTP accumulation in corpus striatum at a dose 12.5 umol/kg (p.o.); type: functional; in short: as §3
Rattus norvegicus [38] = test: Effect evaluated in vivo on 5-HTP accumulation in corpus striatum at a dose 3.1 umol/kg (p.o.); type: functional; in short: as §3
Rattus norvegicus [39] = test: Effect evaluated in vivo on 5-HTP accumulation in corpus striatum at a dose 50 umol/kg (p.o.); type: functional; in short: as §3
Rattus norvegicus [40] = test: Effect evaluated in vivo on 5-HTP accumulation in limbic system at a dose 0.20 umol/kg (s.c.); type: functional; in short: as §3
Rattus norvegicus [41] = test: Effect evaluated in vivo on 5-HTP accumulation in limbic system at a dose 0.80 umol/kg (p.o.); type: functional; in short: as §2
Rattus norvegicus [42] = test: Effect evaluated in vivo on 5-HTP accumulation in limbic system at a dose 0.80 umol/kg (s.c.); type: functional; in short: as §1
Rattus norvegicus [43] = test: Effect evaluated in vivo on 5-HTP accumulation in limbic system at a dose 12.5 umol/kg (p.o.); type: functional; in short: as §2
Rattus norvegicus [44] = test: Effect evaluated in vivo on 5-HTP accumulation in NE-rich hemispheres after perioral administration; type: functional; in short: as §3
Rattus norvegicus [45] = test: Effect evaluated in vivo on 5-HTP accumulation in corpus striatum at a dose 0.20 umol/kg (s.c.); type: functional; in short: as §3
Rattus norvegicus [46] = test: Effect evaluated in vivo on 5-HTP accumulation in corpus striatum at a dose 0.80 umol/kg (p.o.); type: functional; in short: as §3
Rattus norvegicus [47] = test: Effect evaluated in vivo on 5-HTP accumulation in corpus striatum at a dose 0.80 umol/kg (s.c.); type: functional; in short: as §3
Rattus norvegicus [48] = test: The compound was tested in vivo for locomotor activity in rats at 50 umol/kg after perioral administration; type: functional
In short: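 Reserpine-pretreated rats (5 mg/kg sc, 18 h before) received test compound orally. Photocell motility counts were accumulated over 30 min, and gross behaviour, including 5-HT syndrome, was observed.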

SMILES: CCCN1CCc2cccc(OC)c2CC1
- IC50 [1]: 63 nM
- IC50 (D(2) dopamine receptor): 3600 nM
- Control (Rattus norvegicus [2]): 48%
- Control (Rattus norvegicus [3]): 61%
- Control (Rattus norvegicus [4]): 77%
- Control (Rattus norvegicus [5]): 92%
- Control (Rattus norvegicus [6]): 56%
- Control (Rattus norvegicus [7]): 48%
- Control (Rattus norvegicus [8]): 65%
- Control (Rattus norvegicus [9]): 53%
- ED50 (Rattus norvegicus [10]): 10 µmol/kg
- ED50 (Rattus norvegicus [11]): 7 µmol/kg
- ED50 (Rattus norvegicus [12]): 1.5 µmol/kg
- ED50 (Rattus norvegicus [13]): 13 µmol/kg
- Control (Rattus norvegicus [14]): 63%
- Control (Rattus norvegicus [15]): 79%
- Control (Rattus norvegicus [16]): 99%
- Control (Rattus norvegicus [17]): 99%
- Control (Rattus norvegicus [18]): 47%
- Control (Rattus norvegicus [19]): 42%
- Control (Rattus norvegicus [20]): 58%
- ED50 (Rattus norvegicus [21]): 1.5 µmol/kg
- Control (Rattus norvegicus [22]): 101%
- Control (Rattus norvegicus [23]): 53%
- Control (Rattus norvegicus [24]): 48%
- Control (Rattus norvegicus [25]): 58%
- Control (Rattus norvegicus [26]): 47%
- Control (Rattus norvegicus [27]): 58%
- Control (Rattus norvegicus [28]): 84%
- ED50 (Rattus norvegicus [29]): 1 µmol/kg
- Control (Rattus norvegicus [30]): 74%
- Control (Rattus norvegicus [31]): 97%
- Locomotor activity (Rattus norvegicus [32]): 197

SMILES: CCCN1CCc2c(Br)ccc(OC)c2CC1
- IC50 [1]: 28 nM
- IC50 (D(2) dopamine receptor): 680 nM
- Control (Rattus norvegicus [33]): 90%
- Control (Rattus norvegicus [2]): 69%
- Control (Rattus norvegicus [34]): 48%
- Control (Rattus norvegicus [3]): 48%
- Control (Rattus norvegicus [35]): 102%
- Control (Rattus norvegicus [36]): 111%
- Control (Rattus norvegicus [37]): 77%
- Control (Rattus norvegicus [38]): 96%
- Control (Rattus norvegicus [9]): 71%
- Control (Rattus norvegicus [39]): 50%
- ED50 (Rattus norvegicus [10]): 14 µmol/kg
- ED50 (Rattus norvegicus [11]): 13 µmol/kg
- ED50 (Rattus norvegicus [12]): 2.7 µmol/kg
- Control (Rattus norvegicus [14]): 50%
- Control (Rattus norvegicus [40]): 108%
- Control (Rattus norvegicus [41]): 88%
- Control (Rattus norvegicus [42]): 118%
- Control (Rattus norvegicus [43]): 76%
- ED50 (Rattus norvegicus [44]): 21 µmol/kg
- ED50 (Rattus norvegicus [21]): 5 µmol/kg
- Control (Rattus norvegicus [26]): 83%
- Control (Rattus norvegicus [27]): 43%
- ED50 (Rattus norvegicus [29]): 3.2 µmol/kg
- Control (Rattus norvegicus [45]): 117%
- Control (Rattus norvegicus [46]): 112%
- Control (Rattus norvegicus [47]): 130%
- Locomotor activity (Rattus norvegicus [48]): 21
- Locomotor activity (Rattus norvegicus [32]): 108
